The species named for experiment [1] is Homo sapiens. Kind of experiment: Selectivity ratio of Ki for recombinant cathepsin-K (unknown origin) to Ki for recombinant cathepsin-L (unknown origin). Put shortly:
(§1)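 FK = Ki(CatK)/Ki(CatL) and FS = Ki(CatS)/Ki(CatL). Each Ki comes from recombinant enzyme kinetics over a minimum of four inhibitor concentrations, each measured in duplicate.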

Another experiment concerns the target Cathepsin S (Homo sapiens, UniProt P25774). Kind of experiment: Inhibition of recombinant cathepsin-S (unknown origin) using Z-Val-Arg-AMC as substrate by fluorescence assay. The procedure, abridged: (§2)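 Recombinant enzyme kinetics. Inhibitor stocks were quantified by amino-acid analysis. Ki was obtained from a minimum of four inhibitor concentrations, each run in duplicate.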

The species entered for experiment [2] is Homo sapiens. Nature of the experiment: Selectivity ratio of Ki for recombinant cathepsin-B (unknown origin) to Ki for recombinant cathepsin-L (unknown origin). Put shortly:
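Selectivity factor FB = Ki(CatB)/Ki(CatL). Both Ki values come from kinetic runs with the recombinant enzymes, each using at least three inhibitor concentrations in duplicate.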

Experiment [3] is filed under the species Homo sapiens. Nature of the experiment: Selectivity ratio of Ki for recombinant cathepsin-S (unknown origin) to Ki for recombinant cathepsin-L (unknown origin). Put shortly: as §1
The next experiment addresses T1, Cathepsin K (Homo sapiens, UniProt P43235).
T1 sequence (P43235 whole entry): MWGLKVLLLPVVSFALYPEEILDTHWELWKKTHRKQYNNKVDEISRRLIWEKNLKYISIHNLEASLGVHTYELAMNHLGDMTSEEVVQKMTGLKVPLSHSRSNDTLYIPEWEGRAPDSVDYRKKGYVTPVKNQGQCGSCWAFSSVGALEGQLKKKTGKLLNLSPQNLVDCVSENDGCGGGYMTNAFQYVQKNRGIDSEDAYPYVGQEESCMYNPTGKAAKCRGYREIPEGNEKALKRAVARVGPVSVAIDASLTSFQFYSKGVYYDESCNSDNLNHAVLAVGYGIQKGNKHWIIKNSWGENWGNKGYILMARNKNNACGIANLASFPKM
Kind of experiment: Inhibition of recombinant cathepsin-K (unknown origin) using Z-Phe-Arg-AMC as substrate by fluorescence assay. The procedure, abridged:
as §2

Experiment [4] has as its target T2, Cathepsin B (Homo sapiens, UniProt P07858). Nature of the experiment: Inhibition of recombinant cathepsin-B (unknown origin) using Z-Arg-Arg-AMC as substrate by fluorescence assay. The procedure, abridged:
(§3)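 Kinetic assay with recombinant enzyme. Peptide amide stock concentrations were set by amino-acid analysis. Ki was derived from at least three inhibitor concentrations, each measured in duplicate.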

For experiment [5], the target named is T3, Procathepsin L (Homo sapiens, UniProt P07711). Kind of experiment: Inhibition of recombinant cathepsin-L (unknown origin) using Z-Phe-Arg-AMC as substrate by fluorescence assay. Put shortly: as §3
Target sequence in this assay (P07711 whole entry): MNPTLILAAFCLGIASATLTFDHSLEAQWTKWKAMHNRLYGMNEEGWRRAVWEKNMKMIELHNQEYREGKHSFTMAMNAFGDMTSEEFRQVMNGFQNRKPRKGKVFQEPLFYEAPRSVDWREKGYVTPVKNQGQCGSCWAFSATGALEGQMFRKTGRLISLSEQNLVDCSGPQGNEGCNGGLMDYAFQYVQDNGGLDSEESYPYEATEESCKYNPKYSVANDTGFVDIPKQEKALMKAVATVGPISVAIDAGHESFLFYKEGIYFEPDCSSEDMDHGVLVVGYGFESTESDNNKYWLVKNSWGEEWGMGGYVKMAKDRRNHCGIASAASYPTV
Experiment [6] is filed under the species Homo sapiens. Kind of experiment: Selectivity ratio of Ka for recombinant cathepsin-L (unknown origin) to Ka for recombinant cathepsin-B (unknown origin).
Experiment [7] concerns the target T3, Procathepsin L. Nature of the experiment: Irreversible inhibition of recombinant cathepsin-L (unknown origin) using Z-Phe-Arg-AMC as substrate.
Target sequence in this assay (P07711 114-333 limits assumed): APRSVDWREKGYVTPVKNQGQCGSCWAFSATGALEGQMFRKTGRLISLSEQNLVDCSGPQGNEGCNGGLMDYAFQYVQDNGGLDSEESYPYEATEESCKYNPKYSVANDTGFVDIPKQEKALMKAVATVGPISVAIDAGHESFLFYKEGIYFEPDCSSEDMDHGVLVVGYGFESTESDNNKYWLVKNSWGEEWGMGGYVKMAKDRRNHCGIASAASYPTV
For experiment [8], the target named is T2, Cathepsin B. Kind of experiment: Irreversible inhibition of recombinant cathepsin-B (unknown origin) using Z-Arg-Arg-AMC as substrate.

pKi: −log10 of the molar value. Peptide text beside a SMILES is read from it. * marks the point of attachment. Cbz = O=C(OCc1ccccc1)*

Cathepsin S, sequence (P25774 whole entry): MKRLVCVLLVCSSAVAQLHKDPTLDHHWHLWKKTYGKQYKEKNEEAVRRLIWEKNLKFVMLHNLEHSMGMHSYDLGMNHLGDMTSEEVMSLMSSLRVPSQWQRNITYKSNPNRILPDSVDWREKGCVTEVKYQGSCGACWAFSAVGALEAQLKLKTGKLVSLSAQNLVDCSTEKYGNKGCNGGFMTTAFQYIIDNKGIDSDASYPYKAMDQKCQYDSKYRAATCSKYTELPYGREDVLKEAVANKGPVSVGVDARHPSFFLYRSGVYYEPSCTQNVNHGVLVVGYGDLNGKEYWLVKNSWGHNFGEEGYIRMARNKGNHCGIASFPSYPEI

`CC(C)C[C@H](NC(=O)OCc1ccccc1)C(=O)N[C@@H](Cc1ccccc1)C(=O)N[C@@H](CCCCN)C(N)=O` (Cbz-Leu-Phe-Lys-NH2): the Ratio Ki was determined as 473 in the experiment filed under Homo sapiens [1], 2630 in the experiment listed under Homo sapiens [2] and 27 in the experiment listed under Homo sapiens [3]. The pKi was 4.92 at Cathepsin S, 3.67 on Cathepsin K, 2.93 on Cathepsin B [4] and 6.35 on Procathepsin L [5].
On to `Cc1cccc(C)c1C(=O)OCC(=O)[C@H](CCCCN)NC(=O)[C@H](Cc1ccccc1)NC(=O)[C@H](CCCCN)NC(=O)OCc1ccccc1`, for which the Ratio in the experiment listed under Homo sapiens [6] was determined as 0.3. For the same molecule, the Ka at Procathepsin L [7] worked out at 2.52 ×10⁵ /s/M; at Cathepsin B [8], 8.22 ×10⁵ /s/M.
As to `NCCCC[C@H](NC(=O)[C@H](Cc1ccccc1)NC(=O)[C@H](CCCCN)NC(=O)OCc1ccccc1)C(N)=O` (Cbz-Lys-Phe-Lys-NH2), the Ratio Ki in the experiment listed under Homo sapiens [1] stood at 319; in the experiment filed under Homo sapiens [2] it was 1680; in the experiment filed under Homo sapiens [3], 46. Moreover, the pKi was 4.39 at Cathepsin S, 3.55 on Cathepsin K, 2.83 at Cathepsin B [4] and 6.05 on Procathepsin L [5].
In the case of `N=C(N)NCCC[C@H](NC(=O)OCc1ccccc1)C(=O)N[C@@H](Cc1ccccc1)C(=O)N[C@@H](CCCCN)C(N)=O` (Cbz-Arg-Phe-Lys-NH2), the Ratio Ki in the experiment listed under Homo sapiens [1] was 198; in the experiment listed under Homo sapiens [2], 1760; in the experiment filed under Homo sapiens [3], 11. Moreover, the pKi on Cathepsin S is 5.07; on Cathepsin K, 3.83; at Cathepsin B [4], 2.89; at Procathepsin L [5] it was 6.13.
`Cc1cccc(C)c1C(=O)OCC(=O)[C@H](CCCCN)NC(=O)[C@H](Cc1ccccc1)NC(=O)OCc1ccccc1`: in the experiment listed under Homo sapiens [6], the Ratio was 7.8. Also, the Ka worked out at 2.96 ×10⁵ /s/M at Procathepsin L [7] and 0.38 ×10⁵ /s/M at Cathepsin B [8].
The like results for `Cc1cccc(C)c1C(=O)OCC(=O)[C@H](CCCCN)NC(=O)[C@H](Cc1ccccc1)NC(=O)[C@H](CC(C)C)NC(=O)OCc1ccccc1` were, in that order, 2, 2.69 ×10⁵ /s/M and 1.36 ×10⁵ /s/M.
For `NCCCC[C@H](NC(=O)[C@H](Cc1ccc(-c2cccs2)cc1)NC(=O)OCc1ccccc1)C(N)=O`, the Ratio Ki in the experiment filed under Homo sapiens [1] is 200; in the experiment filed under Homo sapiens [2] it was 325; in the experiment listed under Homo sapiens [3] it was 233. The negative logarithm of the Ki (pKi) on Cathepsin S is 4.55; on Cathepsin K it was 4.62; on Cathepsin B [4] it was 4.41; on Procathepsin L [5], 6.92.
As for `NCCCC[C@H](NC(=O)[C@H](Cc1ccccc1)NC(=O)[C@H](Cc1c[nH]c2ccccc12)NC(=O)OCc1ccccc1)C(N)=O` (Cbz-Trp-Phe-Lys-NH2), the Ratio Ki is 1640 in the experiment listed under Homo sapiens [1], 2140 in the experiment filed under Homo sapiens [2] and 51 in the experiment listed under Homo sapiens [3]. Moreover, the pKi on Cathepsin S was 4.70; on Cathepsin K, 3.19; at Cathepsin B [4], 3.08; at Procathepsin L [5] it was 6.41.
`NCCCC[C@H](NC(=O)[C@H](Cc1ccccc1)NC(=O)OCc1ccccc1)C(N)=O`: the Ratio Ki worked out at 11 in the experiment listed under Homo sapiens [1], 810 in the experiment listed under Homo sapiens [2] and 13 in the experiment filed under Homo sapiens [3]. Further, the pKi on Cathepsin S was 4.25; at Cathepsin K, 4.33; on Cathepsin B [4], 2.47; at Procathepsin L [5], 5.38.
On to `Cc1cccc(C)c1C(=O)OCC(=O)[C@H](CCCCN)NC(=O)[C@H](Cc1ccccc1)NC(=O)[C@H](CCCNC(=N)N)NC(=O)OCc1ccccc1`, for which, in the experiment filed under Homo sapiens [6], the Ratio came to 11.5. Further, the Ka stood at 8.75 ×10⁵ /s/M at Procathepsin L [7] and 0.76 ×10⁵ /s/M on Cathepsin B [8].
Consider `CNCCCC[C@H](NC(=O)[C@H](Cc1ccccc1)NC(=O)OCc1ccccc1)C(N)=O`, for which, in the experiment filed under Homo sapiens [2], the Ratio Ki is 595. Further, the pKi was 2.81 on Cathepsin B [4] and 5.59 on Procathepsin L [5].
For `NCCCC[C@H](NC(=O)[C@H](Cc1ccccc1)NC(=O)CCc1ccccc1)C(N)=O` the same measures were 636, 2.69 and 5.49.
Regarding `Cc1ccc(-c2ccc(C[C@H](NC(=O)OCc3ccccc3)C(=O)N[C@@H](CCCCN)C(N)=O)cc2)cc1`, in the experiment filed under Homo sapiens [2], the Ratio Ki worked out at 66. In addition, the negative-log Ki (pKi) on Cathepsin B [4] was 3.95; at Procathepsin L [5], 5.77.
For the molecule `CC(C)C[C@H](NC(=O)[C@H](Cc1ccccc1)NC(=O)OCc1ccccc1)C(N)=O` (Cbz-Phe-Leu-NH2), the Ratio Ki in the experiment listed under Homo sapiens [2] was determined as 310. The negative logarithm of the Ki (pKi) on Cathepsin B [4] is 2.36; at Procathepsin L [5], 4.85.
On to `Cc1cccc(C)c1C(=O)OCC(=O)[C@H](CCCCN)NC(=O)[C@H](Cc1ccccc1)NC(=O)[C@H](Cc1c[nH]c2ccccc12)NC(=O)OCc1ccccc1`, for which, in the experiment filed under Homo sapiens [6], the Ratio amounted to 6.9. Also, the Ka at Procathepsin L [7] was found to be 3.92 ×10⁵ /s/M; on Cathepsin B [8], 0.57 ×10⁵ /s/M.

As a reminder, the pKi is the negative decadic logarithm of the Ki, by convention in mol/L.

(Values after ChEMBL document CHEMBL2380300, “Identification of new peptide amides as selective cathepsin L inhibitors: the first step towards selective irreversible inhibitors?” (Bioorg Med Chem Lett, 2013).)
